# Target: Albumin (Bos taurus, UniProt P02769)
# Assay: Inhibition of glycation of bovine serum albumin assessed as advanced glycated end product measured after 7 days by spectrofluorimeter in presence of glucose anhydrous
# Conditions: not given; call rule not given here
# In short: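 BSA (10 mg/mL) incubated with anhydrous glucose (50 mg/mL) in 67 mM sodium phosphate buffer, pH 7.4, containing 3 mM sodium azide; compounds dissolved in DMSO. Incubation 37 °C for 7 days. Then 100% trichloroacetic acid added and the mixture centrifuged at 15,000 rpm, 4 min, 4 °C. A PBS, pH 10, was also prepared.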
# Sequence of Albumin (P02769 whole entry): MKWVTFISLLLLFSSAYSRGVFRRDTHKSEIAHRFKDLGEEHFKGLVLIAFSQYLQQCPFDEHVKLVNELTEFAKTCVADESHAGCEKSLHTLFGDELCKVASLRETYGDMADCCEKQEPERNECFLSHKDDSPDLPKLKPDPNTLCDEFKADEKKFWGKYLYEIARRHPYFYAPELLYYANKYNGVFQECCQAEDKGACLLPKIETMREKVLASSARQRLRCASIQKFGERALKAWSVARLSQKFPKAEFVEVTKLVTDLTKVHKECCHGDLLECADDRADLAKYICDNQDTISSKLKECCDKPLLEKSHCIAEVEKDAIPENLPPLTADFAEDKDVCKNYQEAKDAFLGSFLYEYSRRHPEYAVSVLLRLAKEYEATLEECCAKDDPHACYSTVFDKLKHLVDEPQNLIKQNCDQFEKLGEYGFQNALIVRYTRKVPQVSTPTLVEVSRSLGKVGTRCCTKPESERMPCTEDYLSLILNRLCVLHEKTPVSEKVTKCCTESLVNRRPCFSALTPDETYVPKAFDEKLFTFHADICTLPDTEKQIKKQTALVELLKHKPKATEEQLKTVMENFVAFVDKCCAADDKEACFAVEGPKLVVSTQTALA
row,SMILES,IC50
1,CC(C)(C)OC(=O)NCC(=O)N1CCC(c2noc3cc(F)ccc23)CC1,Not Active
2,O=C(CNC(=S)Nc1ccc(Cl)cc1)N1CCC(c2noc3cc(F)ccc23)CC1,Not Active
3,CC(C)(C)OC(=O)N1CCCC1C(=O)N1CCC(c2noc3cc(F)ccc23)CC1 (stereo not given),Not Active
4,O=C(CNC(=S)Nc1cccc(Cl)c1)N1CCC(c2noc3cc(F)ccc23)CC1,Not Active

# Same assay, conditions: read-out: IC50
row,SMILES,IC50 [µM]
1,O=C(C1CCCN1C(=O)Nc1ccc(F)cc1)N1CCC(c2noc3cc(F)ccc23)CC1 (stereo not given),76.1
2,O=C(NCC(=O)N1CCC(c2noc3cc(F)ccc23)CC1)Nc1cccc(Cl)c1,144
3,O=C(C1CCCN1C(=O)Nc1ccccc1)N1CCC(c2noc3cc(F)ccc23)CC1 (stereo not given),340
4,COc1ccc(NC(=O)N2CCCC2C(=O)N2CCC(c3noc4cc(F)ccc34)CC2)cc1 (stereo not given),22.1
5,COc1cccc(NC(=O)NCC(=O)N2CCC(c3noc4cc(F)ccc34)CC2)c1,21.1
6,O=C(NCC(=O)N1CCC(c2noc3cc(F)ccc23)CC1)Nc1ccccc1,390
7,O=C(C1CCCN1C(=S)Nc1ccccc1F)N1CCC(c2noc3cc(F)ccc23)CC1 (stereo not given),7.8
8,COc1ccccc1NC(=O)NCC(=O)N1CCC(c2noc3cc(F)ccc23)CC1,20.2
9,O=C(NCC(=O)N1CCC(c2noc3cc(F)ccc23)CC1)Nc1ccccc1F,55.5
10,O=C(CNC(=S)Nc1ccc(F)cc1)N1CCC(c2noc3cc(F)ccc23)CC1,70.3
11,COc1cccc(NC(=S)NCC(=O)N2CCC(c3noc4cc(F)ccc34)CC2)c1,15.3
12,C[C@@H]1O[C@@H](OC[C@H]2O[C@@H](Oc3c(-c4ccc(O)c(O)c4)oc4cc(O)cc(O)c4c3=O)[C@H](O)[C@@H](O)[C@@H]2O)[C@H](O)[C@H](O)[C@H]1O [RUTIN],41.9
13,O=C(C1CCCN1C(=S)Nc1ccccc1Br)N1CCC(c2noc3cc(F)ccc23)CC1 (stereo not given),7.8
14,O=C(CNC(=S)Nc1ccccc1)N1CCC(c2noc3cc(F)ccc23)CC1,380
15,O=C(C1CCCN1C(=S)Nc1ccccc1)N1CCC(c2noc3cc(F)ccc23)CC1 (stereo not given),295
16,COc1ccccc1NC(=S)NCC(=O)N1CCC(c2noc3cc(F)ccc23)CC1,4.1
17,O=C(C1CCCN1C(=O)Nc1cccc(Br)c1)N1CCC(c2noc3cc(F)ccc23)CC1 (stereo not given),6.9
18,O=C(CNC(=S)Nc1ccccc1F)N1CCC(c2noc3cc(F)ccc23)CC1,9.1
19,O=C(C1CCCN1C(=S)Nc1cccc(Br)c1)N1CCC(c2noc3cc(F)ccc23)CC1 (stereo not given),4.7
20,O=C(C1CCCN1C(=O)Nc1cccc(F)c1)N1CCC(c2noc3cc(F)ccc23)CC1 (stereo not given),117
21,O=C(NCC(=O)N1CCC(c2noc3cc(F)ccc23)CC1)Nc1cccc(Br)c1,9.3

row,SMILES,IC50 [µM]
1,O=C(NCC(=O)N1CCC(c2noc3cc(F)ccc23)CC1)Nc1cccc(F)c1,100
2,O=C(C1CCCN1C(=S)Nc1ccc(F)cc1)N1CCC(c2noc3cc(F)ccc23)CC1 (stereo not given),70.9
3,O=C(C1CCCN1C(=S)Nc1cccc(Cl)c1)N1CCC(c2noc3cc(F)ccc23)CC1 (stereo not given),126
4,O=C(CNC(=S)Nc1cccc(Br)c1)N1CCC(c2noc3cc(F)ccc23)CC1,4.9
5,O=C(NCC(=O)N1CCC(c2noc3cc(F)ccc23)CC1)Nc1ccc(Cl)cc1,83.9
6,O=C(C1CCCN1C(=O)Nc1cccc(Cl)c1)N1CCC(c2noc3cc(F)ccc23)CC1 (stereo not given),145
7,O=C(NCC(=O)N1CCC(c2noc3cc(F)ccc23)CC1)Nc1ccc(F)cc1,75.8
8,O=C(C1CCCN1C(=O)Nc1ccc(Br)cc1)N1CCC(c2noc3cc(F)ccc23)CC1 (stereo not given),6.8
9,O=C(CNC(=S)Nc1ccccc1Br)N1CCC(c2noc3cc(F)ccc23)CC1,6.3
10,COc1ccccc1NC(=S)N1CCCC1C(=O)N1CCC(c2noc3cc(F)ccc23)CC1 (stereo not given),5.2
11,COc1cccc(NC(=O)N2CCCC2C(=O)N2CCC(c3noc4cc(F)ccc34)CC2)c1 (stereo not given),33.4
12,COc1ccc(NC(=O)NCC(=O)N2CCC(c3noc4cc(F)ccc34)CC2)cc1,19.5
13,O=C(C1CCCN1C(=S)Nc1ccc(Cl)cc1)N1CCC(c2noc3cc(F)ccc23)CC1 (stereo not given),59.4
14,O=C(C1CCCN1C(=O)Nc1ccccc1F)N1CCC(c2noc3cc(F)ccc23)CC1 (stereo not given),54.8
15,O=C(C1CCCN1C(=O)Nc1ccc(Cl)cc1)N1CCC(c2noc3cc(F)ccc23)CC1 (stereo not given),60.3
16,COc1cccc(NC(=S)N2CCCC2C(=O)N2CCC(c3noc4cc(F)ccc34)CC2)c1 (stereo not given),20.5
17,O=C(NCC(=O)N1CCC(c2noc3cc(F)ccc23)CC1)Nc1ccc(Br)cc1,8.5
18,COc1ccccc1NC(=O)N1CCCC1C(=O)N1CCC(c2noc3cc(F)ccc23)CC1 (stereo not given),30.6
19,COc1ccc(NC(=S)NCC(=O)N2CCC(c3noc4cc(F)ccc34)CC2)cc1,3.6
20,COc1ccc(NC(=S)N2CCCC2C(=O)N2CCC(c3noc4cc(F)ccc34)CC2)cc1 (stereo not given),3.9

# From ChEMBL document CHEMBL2311433, “Inhibition of protein glycation by urea and thiourea derivatives of glycine/proline conjugated benzisoxazole analogue - synthesis and structure-activity studies” (Eur J Med Chem, 2013)
